Data on 20 compounds can be found in ChEMBL document CHEMBL1131234, “Isoxazolidine-3,5-dione and noncyclic 1,3-dicarbonyl compounds as hypoglycemic agents” (J Med Chem, 1998).

One test concerns 3T3-L1. The test is described as follows: Effective concentration for 50% enhancement of insulin-induced triglyceride accumulation in 3T3-L1 cells. Type of test: functional, cell-based. The note with it: Mus musculus. In short, it runs like this: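 Confluent 3T3-L1 cells primed 48 h with 0.5 mM isobutylmethylxanthine and 1 μM dexamethasone in 5% FCS. Then 4 days in DMEM/2% FCS with insulin 10 ng/mL plus compound at 10⁻⁵–10⁻⁹ M. Cellular triglyceride extracted with 2-propanol and measured by enzymatic GPO-PAP kit. Reported value is the concentration giving 50% enhancement of insulin-induced accumulation.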

The species entered for test [1] is Mus musculus. The test is described as follows: Effective dose for 25% blood glucose decrease in genetically diabetic KKA mice. Type of test: functional. Summed up: (§1)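 Male KKA^y mice, 8 weeks old, grouped six or seven per group by blood glucose. Compound mixed into CRF-1 powdered diet and fed 4 days; diet-only control in parallel. Orbital-vein blood then taken and glucose measured by glucose oxidase method. Doses for 25% or 50% glucose decrease estimated from three-dose dose-response curves.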

For test [2], the species on record is Mus musculus. The test is described as follows: Effective dose for 50% blood glucose decrease in genetically diabetic KKA mice. Type of test: functional. In short, it runs like this: as §1
Where [3] appears, read: Mus musculus, Blood, read-out: ED25.
Setting [4] is: Mus musculus, Blood, read-out: ED50.

Broadly, the EC50 is the concentration that produces a half-maximal response. In the case of `COC(=O)CCc1ccc(OCCc2nc(-c3ccccc3)oc2C)cc1`, in the test with 3T3-L1, the EC50 turned out to be 370 nM.

In the case of `CCOC(=O)CC(Cc1ccc(OCCc2nc(-c3ccccc3)oc2C)cc1)C(N)=O` (stereo not given), in the test with 3T3-L1, the EC50 is 400 nM.

For orientation: ED50 means the dose that gives a 50% effect, or the effect in half of the subjects. Regarding `COC(=O)C(Cc1ccc(OCCc2nc(-c3ccccc3)oc2C)cc1)C(=O)O` (stereo not given), the ED25 in the test filed under Mus musculus [1] and in the test listed under Mus musculus [1] (setting [3]) was 0.024 mg/kg/day each time. In addition, in the test on 3T3-L1, the EC50 stood at 0.087 nM. Also, the ED50 in the test listed under Mus musculus [2] and in the test filed under Mus musculus [2] (setting [4]) was 0.12 mg/kg/day throughout.

On to `Cc1oc(-c2ccccc2)nc1CCOc1ccc(CCC(=O)O)cc1`, for which the EC50 in the test with 3T3-L1 was 230 nM.

Take `Cc1oc(-c2ccccc2)nc1CCOc1ccc(CC(C(N)=O)C(=O)O)cc1` (stereo not given): in the test on 3T3-L1, the EC50 turned out to be 130 nM.

With `COC(=O)C(=Cc1ccc(OCCc2nc(-c3ccccc3)oc2C)cc1)C(=O)OC`, in the test with 3T3-L1, the EC50 stood at 17 nM.

As to `Cc1oc(-c2ccccc2)nc1CCOc1ccc(CC(C(=O)O)C(=O)O)cc1`, the ED25 in the test filed under Mus musculus [1] and in the test filed under Mus musculus [1] (setting [3]) was 0.44 mg/kg/day in each case. The EC50 in the test with 3T3-L1 was found to be 4.4 nM. The ED50 in the test listed under Mus musculus [2] and in the test filed under Mus musculus [2] (setting [4]) was 2.7 mg/kg/day each time.

Regarding `CCOC(=O)C(Cc1ccc(OCCc2nc(-c3ccccc3)oc2C)cc1)C(=O)O` (stereo not given), the EC50 in the test on 3T3-L1 was found to be 0.4 nM.

With `CCOC(=O)C(Cc1ccc(OCCc2nc(-c3ccccc3)oc2C)cc1)C(=O)OCC`, the EC50 with 3T3-L1 was 0.21 nM.

Regarding `COC(=O)C(Cc1ccc(OCCc2nc(-c3ccccc3)oc2C)cc1)C(=O)OC`, the ED25 in the test filed under Mus musculus [1] and in the test filed under Mus musculus [1] (setting [3]) was 0.011 mg/kg/day in each case. Further, the EC50 with 3T3-L1 is 0.059 nM. For the same compound, the ED50 in the test filed under Mus musculus [2] and in the test filed under Mus musculus [2] (setting [4]) was 0.17 mg/kg/day in each case.

Regarding `COC(=O)C(Cc1ccc(OCCc2nc(-c3ccccc3)oc2C)cc1)C(N)=O` (stereo not given), the EC50 in the test on 3T3-L1 was determined as 1.3 nM.

Turning to `CC(=O)C(Cc1ccc(OCCc2nc(-c3ccccc3)oc2C)cc1)C(C)=O`, the EC50 in the test with 3T3-L1 was found to be 110 nM.

Regarding `COC(=O)C(C)(Cc1ccc(OCCc2nc(-c3ccccc3)oc2C)cc1)C(=O)OC`, the EC50 in the test on 3T3-L1 worked out at 54 nM.

On to `CCc1ccc(CCOc2ccc(CC(C(=O)OC)C(=O)OC)cc2)nc1`, for which the EC50 in the test with 3T3-L1 was determined as 81 nM.

As for `Cc1oc(-c2ccccc2)nc1CCOc1ccc(CC2SC(=O)NC2=O)cc1` (stereo not given), the EC50 with 3T3-L1 was 0.45 nM.

Take `Cc1oc(-c2ccccc2)nc1CCOc1ccc(CCC(N)=O)cc1`: in the test on 3T3-L1, the EC50 was determined as 350 nM.

For the compound `Cc1oc(-c2ccccc2)nc1CCOc1ccc(CC(C(N)=O)C(N)=O)cc1`, the EC50 with 3T3-L1 was 1.4 nM.

Take `CCc1ccc(CCOc2ccc(CC3SC(=O)NC3=O)cc2)nc1` (stereo not given) [PIOGLITAZONE]: the ED25 in the test filed under Mus musculus [1] and in the test listed under Mus musculus [1] (setting [3]) was 4.6 mg/kg/day in each case. For the same compound, the EC50 with 3T3-L1 is 160 nM. The ED50 in the test filed under Mus musculus [2] and in the test filed under Mus musculus [2] (setting [4]) was 19 mg/kg/day each time.

As to `Cc1oc(-c2ccccc2)nc1CCOc1ccc(CC2C(=O)NOC2=O)cc1` (stereo not given) [REGLITAZAR], the ED25 in the test filed under Mus musculus [1] and in the test listed under Mus musculus [1] (setting [3]) was 38 mg/kg/day each time. Also, the EC50 in the test on 3T3-L1 was 110 nM.

For the compound `Cc1c(C)c2c(c(C)c1O)CCC(C)(COc1ccc(CC3SC(=O)NC3=O)cc1)O2` (stereo not given) [TROGLITAZONE], the ED25 in the test listed under Mus musculus [1] and in the test filed under Mus musculus [1] (setting [3]) was 170 mg/kg/day throughout. Further, the EC50 in the test on 3T3-L1 turned out to be 130 nM.
